From ChEMBL document CHEMBL2434910, “Investigation of 3-aryl-pyrimido[5,4-e][1,2,4]triazine-5,7-diones as small molecule antagonists of β-catenin/TCF transcription” (Bioorg Med Chem Lett, 2013)
Calls of active or inactive are those of the source. No cut-off for these calls is given here.

What was measured:
RKO [1] = assay: Antiproliferative activity against human RKO cells assessed as inhibition of colony formation at 0.3 to 0.5 uM after 2 weeks by crystal violet staining-based assay; format: functional, cell-based
Summary of the method: (§1)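 Cells seeded in medium with 10% serum containing the test compound, kept in the dark; surviving colonies counted two weeks after plating. Colony counts are from two independent experiments at each concentration, each run in triplicate.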

DLD-1 [2] = assay: Antiproliferative activity against human DLD1 cells assessed as inhibition of colony formation at 0.3 to 0.5 uM after 2 weeks by crystal violet staining-based assay; format: functional, cell-based; summary of the method: as §1
[3] = Antagonist activity at Beta-catenin/TCF in rat IEC-6 cells assessed as inhibition of Wnt-3a-induced axin2 expression preincubated for 6 hrs followed by Wnt-3a induction measured after 12 hrs by qPCR analysis; format: cell-based
Summary of the method: (§2)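 IEC-6 rat intestinal epithelial cells given compound at a range of concentrations for 6 h, then recombinant mouse Wnt-3a (50 ng/mL) added for 12 h. Target transcript quantified by qPCR with gene-specific primers, normalised to U6. The Wnt-3a-stimulated level with no compound is set to 100%. IC50 taken from concentration-response; mean ± SEM reported where available.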

[4] = Antagonist activity at Beta-catenin/TCF in rat IEC-6 cells assessed as inhibition of Wnt-3a-induced lgr5 expression preincubated for 6 hrs followed by Wnt-3a induction measured after 12 hrs by qPCR analysis; format: cell-based; summary of the method: as §2
[5] = Metabolic stability in mouse liver microsomes assessed as compound remaining at 1 uM after 60 mins by LC-MS analysis; format: ADME, Microsome; conditions: read-out: Stability
Summary of the method: (§3)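 Compound (1 μM) incubated at 37°C with mouse liver microsomes to assess metabolic stability.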

[6] = Metabolic stability in mouse liver microsomes assessed as compound remaining at 1 uM after 30 mins by LC-MS analysis; format: ADME, Microsome; conditions: read-out: Stability; summary of the method: as §3
[7] = Metabolic stability in mouse liver microsomes assessed as compound remaining at 1 uM after 10 mins by LC-MS analysis; format: ADME, Microsome; conditions: read-out: Stability; summary of the method: as §3
Liver [8] = assay: Metabolic stability in mouse liver microsomes assessed as compound remaining at 1 uM after 3 mins by LC-MS analysis; format: ADME, Microsome; conditions: 0.05 h; summary of the method: as §3
Liver [9] = assay: Metabolic stability in mouse liver microsomes assessed as half life at 1 uM after 1 to 60 mins by LC-MS analysis; format: ADME, Microsome; summary of the method: as §3
IEC-6 [10] = assay: Antagonist activity at Beta-catenin/TCF in rat IEC-6 cells assessed as inhibition of Wnt-3a-induced axin2 expression up to 0.7 uM preincubated for 6 hrs followed by Wnt-3a induction measured after 12 hrs by qPCR analysis; format: cell-based; summary of the method: as §2
IEC-6 [11] = assay: Antagonist activity at Beta-catenin/TCF in rat IEC-6 cells assessed as inhibition of Wnt-3a-induced lgr5 expression up to 0.7 uM preincubated for 6 hrs followed by Wnt-3a induction measured after 12 hrs by qPCR analysis; format: cell-based; summary of the method: as §2
[12] = Downregulation of free beta-catenin protein level in HEK293T cells after 3 hrs by Western blotting analysis in presence of dominant negative beta-TrCP; format: functional, cell-based; conditions: Homo sapiens; HEK-293T
[13] = Downregulation of free beta-catenin protein level in HEK293T cells after 3 hrs by Western blotting analysis in presence of GSK3-beta antagonist SB216763 and proteasome inhibitor MG-132; format: functional, cell-based; conditions: Homo sapiens; HEK-293T
HEK-293T = assay: Effect on total beta-catenin protein level in HEK293T cells at 1 to 10 uM after 3 hrs by Western blotting analysis in presence of GSK3-beta antagonist SB216763; format: functional, cell-based; conditions: Homo sapiens
Summary of the method: (§4)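 HEK293T cells treated with 5 μM SB216763 (GSK3β antagonist) together with various concentrations of compound, in the dark. Free and total β-catenin protein assessed by Western blot.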

SW480 [14] = assay: Downregulation of axin2 protein level in human SW480 cells after 20 hrs by Western blotting analysis; format: functional, cell-based
SW480 [15] = assay: Downregulation of free beta-catenin protein level in human SW480 cells at 3 to 10 uM after 20 hrs by Western blotting analysis; format: functional, cell-based
SW480 [16] = assay: Downregulation of total beta-catenin protein level in human SW480 cells at 3 to 10 uM after 20 hrs by Western blotting analysis; format: functional, cell-based
[17] = Downregulation of free beta-catenin protein level in HEK293T cells at 1 to 10 uM after 3 hrs by Western blotting analysis in presence of GSK3-beta antagonist SB216763; format: functional, cell-based; conditions: Homo sapiens, HEK-293T; summary of the method: as §4
DLD-1 [18] = assay: Downregulation of free beta-catenin protein level in human DLD1 cells at 3 to 10 uM after 20 hrs by Western blotting analysis; format: functional, cell-based
Summary of the method: (§5)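 DLD-1 colorectal cancer cells treated with compound for 20 h in the dark. β-Catenin (free and total pools) and cyclin D1 protein levels assessed by Western blot.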

RKO [19] = assay: Antiproliferative activity against human RKO cells assessed as inhibition of colony formation at 1 to 3 uM after 2 weeks by crystal violet staining-based assay; format: functional, cell-based
Summary of the method: (§6)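 Colony formation assay. DLD-1 (bi-allelic APC mutation) and RKO (no β-catenin dysregulation) colon cancer cells seeded in medium with 10% serum containing compound. Surviving colonies visualised and counted two weeks after plating. Two independent experiments per concentration, each in triplicate. Compound incubations carried out in the dark.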

DLD-1 [20] = assay: Antiproliferative activity against human DLD1 cells assessed as inhibition of colony formation at 1 to 3 uM after 2 weeks by crystal violet staining-based assay; format: functional, cell-based; summary of the method: as §6
DLD-1 [21] = assay: Downregulation of cyclin D1 protein level in human DLD1 cells at 3 to 10 uM after 20 hrs by Western blotting analysis; format: functional, cell-based; summary of the method: as §5
DLD-1 [22] = assay: Downregulation of total beta-catenin protein level in human DLD1 cells at 3 to 10 uM after 20 hrs by Western blotting analysis; format: functional, cell-based; summary of the method: as §5
IEC-6 [23] = assay: Antagonist activity at Beta-catenin/TCF in rat IEC-6 cells assessed as inhibition of Wnt-3a-induced axin2 expression up to 69 uM preincubated for 6 hrs followed by Wnt-3a induction measured after 12 hrs by qPCR analysis; format: cell-based; summary of the method: as §2
IEC-6 [24] = assay: Antagonist activity at Beta-catenin/TCF in rat IEC-6 cells assessed as inhibition of Wnt-3a-induced lgr5 expression up to 69 uM preincubated for 6 hrs followed by Wnt-3a induction measured after 12 hrs by qPCR analysis; format: cell-based; summary of the method: as §2
IEC-6 [25] = assay: Antagonist activity at Beta-catenin/TCF in rat IEC-6 cells assessed as inhibition of Wnt-3a-induced axin2 expression up to 179 uM preincubated for 6 hrs followed by Wnt-3a induction measured after 12 hrs by qPCR analysis; format: cell-based; summary of the method: as §2
IEC-6 [26] = assay: Antagonist activity at Beta-catenin/TCF in rat IEC-6 cells assessed as inhibition of Wnt-3a-induced axin2 expression up to 1.2 uM preincubated for 6 hrs followed by Wnt-3a induction measured after 12 hrs by qPCR analysis; format: cell-based; summary of the method: as §2
IEC-6 [27] = assay: Antagonist activity at Beta-catenin/TCF in rat IEC-6 cells assessed as inhibition of Wnt-3a-induced lgr5 expression up to 1.2 uM preincubated for 6 hrs followed by Wnt-3a induction measured after 12 hrs by qPCR analysis; format: cell-based; summary of the method: as §2

Cn1ncnc2c(=O)n(C)c(=O)nc1-2
inhibition (RKO [1]): Active
inhibition (DLD-1 [2]): Active
IC50 [3]: 0.33 µM
IC50 [4]: 0.29 µM

Oc1nc(-c2ccc(C(F)(F)F)cc2)nc2c1CSCC2
IC50 [3]: 0.64 µM
IC50 [4]: 2.9 µM

CCN(CC)CCOc1ccc(-c2nc3c(=O)n(C)c(=O)nc-3n(-c3ccccc3)n2)cc1
remaining at 1 h, 1 µM [5]: 31.8%
remaining at 0.5 h, 1 µM [6]: 70.7%
remaining at 10 min, 1 µM [7]: 92.2%
Stability (Liver [8]): 110%
IC50 [3]: 0.3 µM
t1/2 (Liver [9]): 34.7 min
IC50 [4]: 0.26 µM

CCN(CC)CCOc1ccc(-c2nc3c(=O)n(C)c(=O)nc-3n(C)n2)cc1
inhibition (IEC-6 [10]): inactive
inhibition (IEC-6 [11]): inactive

COc1ccc(-c2nc3c(=O)n(C)c(=O)nc-3n(-c3ccccc3)n2)cc1
IC50 [3]: 2.67 µM
IC50 [4]: 2.1 µM

COc1c(C[C@@H](C)OC(=O)Oc2ccc(O)cc2)c2c3c(C[C@@H](C)OC(=O)c4ccccc4)c(OC)c(=O)c4c(O)cc(OC)c(c5c(OC)cc(O)c(c1=O)c52)c43 [CALPHOSTIN C]
IC50 [3]: 0.55 µM
IC50 [4]: 0.39 µM

Cn1nc(-c2ccc(Cl)cc2)nc2c(=O)n(C)c(=O)nc1-2
Activity [12]: Active
Activity [13]: inactive
Activity (HEK-293T): inactive
Activity (SW480 [14]): Dose-dependent effect
Activity (SW480 [15]): Active
Activity (SW480 [16]): Active
Activity [17]: Active
Activity (DLD-1 [18]): Active
inhibition (RKO [19]): Active
inhibition (DLD-1 [20]): Active
Activity (DLD-1 [21]): Active
Activity (DLD-1 [22]): Active
IC50 [3]: 1.77 µM
IC50 [4]: 1.53 µM

CCN(CC)CCOc1ccc(-c2nnc3c(n2)c(=O)n(C)c(=O)n3C)cc1
inhibition (IEC-6 [23]): inactive
inhibition (IEC-6 [24]): inactive

CCN(CC)CCOc1ccc(-c2nnc3c(n2)c(=O)n(C)c(=O)n3-c2ccccc2)cc1
inhibition (IEC-6 [25]): Active
IC50 [4]: 165 µM

COc1ccc(-c2nc3c(=O)n(C)c(=O)nc-3n(CCO)n2)cc1
inhibition (IEC-6 [26]): inactive
inhibition (IEC-6 [27]): inactive

COc1ccc(-c2nc3c(=O)n(C)c(=O)nc-3n(C)n2)cc1
Activity (DLD-1 [21]): Active
Activity (DLD-1 [22]): Active
IC50 [3]: 2.67 µM
IC50 [4]: 1.53 µM
